{"source": "paper PMC3583018", "about": "(Synapse (New York, N.Y.), 2010)", "key": {"D2 plus D3 receptors [1]": {"system": "D2 plus D3 receptors", "assay_type": "binding, Sprague-Dawley rat", "details": "rat striatum, n = 30", "method_in_brief": "(§1)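 Brains from male rhesus monkey (5 kg, 6 years) and male Sprague-Dawley rats (~500 g, 5 months) were flash frozen, and 20 μm coronal sections were cut. Sections were incubated 30 min with 4 nM tritiated test radioligand or 10 nM [3H]raclopride, ±1 μM S(−)-eticlopride for nonspecific binding. Sections were rinsed five times in ice-cold buffer, then imaged 24 h on a gaseous beta imager and calibrated against tritium standards. Reported as mean ± S.E.M (monkey n = 8, rat n = 30).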"}, "D2 plus D3 receptors [2]": {"system": "D2 plus D3 receptors", "assay_type": "binding, rhesus monkey", "details": "n = 8; for B2 apparent receptor binding density: 10 nM radioligand; for B1 apparent receptor binding density: 4 nM radioligand", "method_in_brief": "as §1"}, "rat rD3 receptors [3]": {"target": "T1, rat rD3 receptors (Rattus norvegicus, UniProt P19020)", "T1 sequence (P19020 whole entry)": "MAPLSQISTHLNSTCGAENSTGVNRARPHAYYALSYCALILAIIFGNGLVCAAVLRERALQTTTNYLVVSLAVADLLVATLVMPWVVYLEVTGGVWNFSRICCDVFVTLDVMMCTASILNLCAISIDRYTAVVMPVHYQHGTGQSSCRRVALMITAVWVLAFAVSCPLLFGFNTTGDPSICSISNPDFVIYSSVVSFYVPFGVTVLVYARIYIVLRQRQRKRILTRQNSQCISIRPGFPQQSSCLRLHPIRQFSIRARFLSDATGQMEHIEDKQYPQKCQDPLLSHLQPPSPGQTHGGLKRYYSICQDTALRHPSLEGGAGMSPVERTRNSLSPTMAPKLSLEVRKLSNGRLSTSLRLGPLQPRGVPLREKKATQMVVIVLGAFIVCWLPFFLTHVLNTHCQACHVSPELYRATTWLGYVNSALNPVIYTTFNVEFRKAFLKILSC", "experiment": "Saturation", "details": "rD3 in Sf9 cells, saturation binding, mean ± S.E.M n = 3"}, "D2 receptors [4]": {"system": "D2 receptors", "experiment": "Fractional receptor occupancy from saturation binding isotherm", "details": "monkey striatum; for receptors labeled: derived from saturation binding isotherm", "method_in_brief": "(§2)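 Calculated rather than measured: the fraction of D2 or D3 receptors occupied in monkey striatum comes from B/Bmax = L/(L+Kd). L is 4 nM for the tritiated test radioligand or 10 nM for tritiated raclopride. Kd values are from saturation binding to cloned human D2L/D3 receptors expressed in HEK cells. The test radioligand Kd values were taken from earlier work.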"}, "D3 receptors [5]": {"system": "D3 receptors", "experiment": "Fractional receptor occupancy from saturation binding isotherm", "details": "monkey striatum; for receptors labeled: derived from saturation binding isotherm", "method_in_brief": "as §2"}, "human hD3 receptors [6]": {"target": "T2, human hD3 receptors (Homo sapiens, UniProt P35462)", "T2 sequence (P35462 whole entry)": "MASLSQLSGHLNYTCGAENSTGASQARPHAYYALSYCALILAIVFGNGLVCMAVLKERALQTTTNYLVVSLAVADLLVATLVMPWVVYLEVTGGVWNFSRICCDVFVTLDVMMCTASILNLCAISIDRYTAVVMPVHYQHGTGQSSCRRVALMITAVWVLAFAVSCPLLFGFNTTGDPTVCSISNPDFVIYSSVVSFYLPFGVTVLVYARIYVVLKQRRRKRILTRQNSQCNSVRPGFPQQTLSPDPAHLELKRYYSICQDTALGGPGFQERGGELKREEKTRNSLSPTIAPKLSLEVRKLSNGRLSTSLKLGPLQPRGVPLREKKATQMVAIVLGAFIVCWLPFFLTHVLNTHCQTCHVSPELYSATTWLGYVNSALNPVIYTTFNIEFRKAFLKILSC", "experiment": "Saturation", "details": "hD3 in HEK cells, saturation binding, mean ± S.E.M n = 3"}, "D2 receptors [7]": {"system": "D2 receptors", "experiment": "Fractional receptor occupancy from saturation binding isotherm", "details": "rat striatum; for receptors labeled: derived from saturation binding isotherm", "method_in_brief": "(§3)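 Computed occupancy fractions for rat striatum D2 or D3 receptors use the mass-action isotherm B/Bmax = L/(L+Kd). L is 4 nM for the tritiated test radioligand and 10 nM for tritiated raclopride. Kd values come from saturation binding to rat D2L/D3 receptors expressed in Sf9 cell membranes. The test radioligand Kd was taken from earlier work.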"}, "D3 receptors [8]": {"system": "D3 receptors", "experiment": "Fractional receptor occupancy from saturation binding isotherm", "details": "rat striatum; for receptors labeled: derived from saturation binding isotherm", "method_in_brief": "as §3"}, "human hD3 receptors [9]": {"target": "T2, human hD3 receptors", "details": "cited from earlier work"}, "human hD2L receptors": {"target": "human hD2L receptors (Homo sapiens, UniProt P14416)", "sequence (P14416 whole entry)": "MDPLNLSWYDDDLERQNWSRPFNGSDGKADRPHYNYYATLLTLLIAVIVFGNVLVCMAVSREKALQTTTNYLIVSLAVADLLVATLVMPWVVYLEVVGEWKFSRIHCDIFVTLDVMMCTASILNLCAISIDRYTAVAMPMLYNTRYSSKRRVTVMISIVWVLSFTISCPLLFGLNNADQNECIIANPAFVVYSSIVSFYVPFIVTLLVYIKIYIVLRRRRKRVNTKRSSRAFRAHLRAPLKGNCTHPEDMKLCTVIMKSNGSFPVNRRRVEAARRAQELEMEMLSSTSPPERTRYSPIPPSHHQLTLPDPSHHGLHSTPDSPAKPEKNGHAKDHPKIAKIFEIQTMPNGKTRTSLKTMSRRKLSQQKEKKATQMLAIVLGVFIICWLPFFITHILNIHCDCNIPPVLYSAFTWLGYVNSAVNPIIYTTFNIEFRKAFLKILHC", "details": "hD2L in HEK cells, saturation binding, mean ± S.E.M n = 3; ref Xu et al. (2009); cited from earlier work"}, "rat rD3 receptors [10]": {"target": "T1, rat rD3 receptors", "details": "cited from earlier work"}, "D3 receptors [11]": {"target": "D3 receptors (Rattus norvegicus, UniProt P19020)", "sequence (P19020 whole entry)": "as the sequence (P19020 whole entry) above", "experiment": "Scatchard analysis of autoradiography binding to rat brain sections", "parameters": "species or system Sprague-Dawley rat"}, "rat rD2L receptors": {"target": "rat rD2L receptors (Rattus norvegicus, UniProt P61169)", "sequence (P61169 whole entry)": "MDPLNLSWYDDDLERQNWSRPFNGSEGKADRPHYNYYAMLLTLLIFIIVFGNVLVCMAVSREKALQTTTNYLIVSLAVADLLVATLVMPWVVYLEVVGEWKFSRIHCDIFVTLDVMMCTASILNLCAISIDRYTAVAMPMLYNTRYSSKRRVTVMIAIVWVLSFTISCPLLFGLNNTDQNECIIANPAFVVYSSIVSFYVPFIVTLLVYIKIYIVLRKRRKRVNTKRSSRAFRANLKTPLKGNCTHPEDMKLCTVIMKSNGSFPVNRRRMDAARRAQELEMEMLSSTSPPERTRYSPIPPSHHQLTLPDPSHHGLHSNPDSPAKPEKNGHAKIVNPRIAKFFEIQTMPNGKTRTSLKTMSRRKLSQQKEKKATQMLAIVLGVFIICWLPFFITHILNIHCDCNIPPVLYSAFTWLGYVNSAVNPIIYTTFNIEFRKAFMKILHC", "details": "rD2L in Sf9 cells, saturation binding, mean ± S.E.M n = 3; ref Xu et al. (2009); cited from earlier work"}, "[12]": {"details": "10 nM, from Eq. 2 with Kd of Table I"}, "[13]": {"details": "4 nM, from Eq. 2 with Kd of Table I"}}, "note": "Values joined by “and” are separate entries in the source; they are usually repeats but may differ in a detail not shown here. Identical values can stand only once. Like-named read-outs stand apart in the source and are kept apart here."}
{"smiles": "CCN1CCC[C@H]1CNC(=O)c1c(O)c(Cl)cc(Cl)c1OC", "note": "(racemic) [[^3H]raclopride, reference compound]", "values": [{"measurement": "B2 apparent receptor binding density", "setting": "D2 plus D3 receptors [1]; 10 nM radioligand", "value": "145 fmol/mg tissue and 145 ± 4 fmol/mg tissue"}, {"measurement": "B2 apparent receptor binding density", "setting": "D2 plus D3 receptors [2]; rhesus caudate", "value": "318 fmol/mg tissue and 318 ± 17 fmol/mg tissue"}, {"measurement": "B2 apparent receptor binding density", "setting": "D2 plus D3 receptors [2]; rhesus putamen", "value": "345 fmol/mg tissue and 345 ± 23 fmol/mg tissue"}, {"measurement": "Kd", "setting": "rat rD3 receptors [3]", "value": "17.1 ± 1.7", "unit": "nM"}, {"measurement": "receptors labeled", "setting": "D2 receptors [4]; 10 nM", "value": 86, "unit": "%"}, {"measurement": "a2, receptor occupancy fraction", "setting": "D2 receptors [4]; [12]", "value": 0.86}, {"measurement": "receptors labeled", "setting": "D3 receptors [5]; 10 nM", "value": 36, "unit": "%"}, {"measurement": "b2, receptor occupancy fraction", "setting": "D3 receptors [5]; [12]", "value": 0.36}, {"measurement": "Kd", "setting": "human hD3 receptors [6]", "value": "18 ± 1", "unit": "nM"}, {"measurement": "receptors labeled", "setting": "D2 receptors [7]; 10 nM", "value": 60, "unit": "%"}, {"measurement": "a2, receptor occupancy fraction", "setting": "D2 receptors [7]; [12]", "value": 0.6}, {"measurement": "receptors labeled", "setting": "D3 receptors [8]; 10 nM", "value": 37, "unit": "%"}, {"measurement": "b2, receptor occupancy fraction", "setting": "D3 receptors [8]; [12]", "value": 0.37}]}
{"smiles": "COc1ccccc1N1CCN(CCCCNC(=O)c2ccc(N(C)C)cc2)CC1", "note": "[[^3H]WC-10, 4-(dimethylamino)-N-(4-(4-(2-methoxyphenyl)piperazin-1-yl)butyl)benzamide]", "values": [{"measurement": "B1 apparent receptor binding density", "setting": "D2 plus D3 receptors [1]; 4 nM radioligand", "value": "38 fmol/mg tissue and 38 ± 2 fmol/mg tissue"}, {"measurement": "B1 apparent receptor binding density", "setting": "D2 plus D3 receptors [2]; rhesus anterior caudate", "value": "125 fmol/mg tissue and 125 ± 3 fmol/mg tissue"}, {"measurement": "B1 apparent receptor binding density", "setting": "D2 plus D3 receptors [2]; rhesus putamen", "value": "141 fmol/mg tissue and 141 ± 4 fmol/mg tissue"}, {"measurement": "receptors labeled", "setting": "D2 receptors [4]; 4 nM", "value": 5, "unit": "%"}, {"measurement": "a1, receptor occupancy fraction", "setting": "D2 receptors [4]; [13]", "value": 0.05}, {"measurement": "receptors labeled", "setting": "D3 receptors [5]; 4 nM", "value": 78, "unit": "%"}, {"measurement": "b1, receptor occupancy fraction", "setting": "D3 receptors [5]; [13]", "value": 0.78}, {"measurement": "Kd", "setting": "human hD3 receptors [9]; hD3 in HEK cells, saturation binding, mean ± S.E.M n = 3, ref Xu et al. (2009)", "value": "1.2 nM and 1.16 nM"}, {"measurement": "D2L/D3 (Kd ratio)", "setting": "human hD3 receptors [9]; human receptors in HEK cells, ref Xu et al. (2009)", "value": 65.5}, {"measurement": "fold higher affinity to human HEK D3 than to HEK D2L receptors", "setting": "human hD3 receptors [9]; ref Xu et al., 2009", "value": 66, "unit": "fold"}, {"measurement": "Kd", "setting": "human hD2L receptors", "value": "76 ± 4", "unit": "nM"}, {"measurement": "Kd", "setting": "rat rD3 receptors [10]; rD3 in Sf9 cells, saturation binding, mean ± S.E.M n = 3, ref Xu et al. (2009)", "value": "3.9 nM and 3.94 nM"}, {"measurement": "D2L/D3 (Kd ratio)", "setting": "rat rD3 receptors [10]; rat receptors in Sf9 cells, ref Xu et al. (2009)", "value": 40.1}, {"measurement": "fold higher affinity to rat Sf9 rD3 than to rat Sf9 rD2L receptors", "setting": "rat rD3 receptors [10]; ref Xu et al., 2009", "value": 40, "unit": "fold"}, {"measurement": "fold lower affinity to rat Sf9 rD3 than to human HEK D3 receptors", "setting": "rat rD3 receptors [10]; ref Xu et al., 2009", "value": 3, "unit": "fold"}, {"measurement": "Kd", "setting": "D3 receptors [11]", "value": 3.4, "unit": "nM"}, {"measurement": "Kd", "setting": "rat rD2L receptors", "value": "158 ± 8.3", "unit": "nM"}, {"measurement": "receptors labeled", "setting": "D2 receptors [7]; 4 nM", "value": 2, "unit": "%"}, {"measurement": "a1, receptor occupancy fraction", "setting": "D2 receptors [7]; [13]", "value": 0.02}, {"measurement": "receptors labeled", "setting": "D3 receptors [8]; 4 nM", "value": 50, "unit": "%"}, {"measurement": "b1, receptor occupancy fraction", "setting": "D3 receptors [8]; [13]", "value": 0.5}]}
